The test system of data set [1] is Human immunodeficiency virus 1. Kind of data set: Antiviral activity against HIV1. It is filed as functional, organism-based. Summed up: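 Cell-based HIV-1 replication assay. EC50 is the concentration that inhibits virus replication by 50%.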
Data set [2] deals with T1, Structural capsid protein (Human immunodeficiency virus 1, UniProt Q76129). In words: Inhibition of HIV1 capsid protein binding to fluorescein labeled 3-(5-(3-ethyl-5-(5-methylfuran-2-yl)-1H-pyrazol-1-yl)-1-((6-oxo-1,6-dihydropyridin-3-yl)methyl)-1H-benzo[d]imidazol-2-yl)-4-hydroxybenzoic acid after 15 mins by fluorescence polarization assay. Summed up: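 CA-NC protein (40 nM) mixed with 40 nM fluorescein probe plus serially diluted compounds in Tris pH 8.0, 100 mM NaCl, CHAPS, DTT buffer with 2% DMSO before mixing. 15 min incubation, then fluorescence polarization read. Wells without compound defined 0% displacement; probe-only wells defined 100%.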
In general terms: Fluorescence polarisation rises when a labelled molecule tumbles more slowly, as on binding a larger partner.

A short description of data set [3]: Half life in rat liver microsomes. It is filed as ADME, Microsome. (In general: Liver microsomes are vesicles of endoplasmic reticulum, rich in cytochrome P450 enzymes.)
The nature of data set [4]: Half life in human liver microsomes. It is filed as ADME, Microsome.
Data set [5] in a line: Permeability of the compound across human Caco2 cells. It is filed as ADME, cell-based. The settings on record: Caco-2, read-out: permeability.
Data set [6] deals with T1, Structural capsid protein. Kind of data set: Inhibition of HIV1 capsid protein assembly using 5'-fluorescein-labeled (TG)25 oligonucleotide after 2 hrs by fluorometry-based capsid disassembly assay. Summed up: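 Biotin-(TG)25 oligonucleotide (25 nM, overnight) immobilized on neutravidin wells; CA-NC (2 µM) assembled with 100 nM 5'-fluorescein (TG)25 in Tris pH 8.0/NaCl/ZnSO4/CHAPS/BSA/DTT buffer, 2 h RT, washed. Serially diluted compounds (buffer + 0.125% DMSO) added 2 h RT; washes, SDS release, captured fluorescence read. Ten-point curves fitted; IC50 = concentration giving 50% disassembly.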

For orientation: pEC50 means −log10 of the EC50, conventionally taken in molar units. Lower therefore signals a high EC50. The term pIC50 denotes the negative decadic logarithm of the IC50, by convention in mol/L. A higher pIC50 goes with a small IC50. The half-life is the time in which the quantity being followed falls by half. A lower half-life goes with rapid decline.

SMILES strings stand for the structures. pEC50, pIC50: −log10 of the molar value. A value given as a limit tells only on which side of the number the result lay.

T1 sequence (Q76129 whole entry): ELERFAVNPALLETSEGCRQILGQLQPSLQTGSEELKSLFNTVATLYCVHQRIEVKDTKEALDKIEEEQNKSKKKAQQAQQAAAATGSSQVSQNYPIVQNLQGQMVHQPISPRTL

For `CCc1cc(-c2ccc(C(F)(F)F)o2)n(-c2ccc3c(c2)nc(-c2cc(C(=O)N4CCCC4)ccc2O)n3Cc2cc(C)c(=O)n(C)c2)n1`, the pEC50 in data set [1] is 7.57. Also, the pIC50 in data set [2] was 7.17. Also, the half-life in data set [3] was 18 min; in data set [4], 10 min. In data set [5], the Papp turned out to be 7.2 ×10⁻⁶ cm/s.
For `CCc1cc(-c2ccc(C)o2)n(-c2ccc3c(c2)nc(-c2ccccc2O)n3Cc2ccc(OC)c(O)c2)n1`, in data set [1], the pEC50 is 5.19. The compound also showed a pIC50 in data set [6] of 6.39.
`CCc1cc(-c2ccc(C)o2)n(-c2ccc3c(c2)nc(-c2cc(F)ccc2O)n3Cc2ccc(OC)c(O)c2)n1` had a pEC50 in data set [1] of 5.00. The same compound gave a pIC50 in data set [6] of 6.55.
For `CCc1cc(-c2ccc(C)o2)n(-c2ccc3c(c2)nc(-c2cc(C(=O)O)ccc2O)n3Cc2ccc(OC)c(O)c2)n1`, the pEC50 in data set [1] is 5.21. Also, the values for the pIC50 in data set [2] and in data set [6] were 6.26 and 7.06, respectively.
For the compound `CCc1cc(-c2ccc(C)o2)n(-c2ccc3c(c2)nc(-c2cc(C(=O)N(C)C)ccc2O)n3Cc2ccc(OC)c(O)c2)n1`, the pEC50 in data set [1] was 6.20. Also, the negative logarithm of the IC50 (pIC50) in data set [6] was 6.92.
`CCc1cc(-c2ccc(C)o2)n(-c2ccc3c(c2)nc(-c2ccccc2O)n3Cc2ccc(=O)[nH]c2)n1`: the pEC50 in data set [1] was 6.59. Also, the pIC50 is 6.16 in data set [2] and 7.26 in data set [6].
In data set [1], `CCc1cc(-c2ccc(C)o2)n(-c2ccc3c(c2)nc(-c2cc(F)ccc2O)n3Cc2ccc(=O)[nH]c2)n1` showed a pEC50 of 6.59. This compound also had a pIC50 in data set [6] of 7.39.
Turning to `CCc1cc(-c2ccc(C)o2)n(-c2ccc3c(c2)nc(-c2cc(C(=O)O)ccc2O)n3Cc2ccc(=O)[nH]c2)n1`, the pEC50 in data set [1] is less than 4.34. The pIC50 in data set [2] was 6.19; in data set [6], 7.25.
In the case of `CCc1cc(-c2ccc(C)o2)n(-c2ccc3c(c2)nc(-c2cc(C(=O)N(C)C)ccc2O)n3Cc2ccc(=O)[nH]c2)n1`, the pEC50 in data set [1] is 6.23. In addition, the pIC50 in data set [2] was 7.36; in data set [6], 7.31.
`CCc1cc(-c2ccc(C(F)(F)F)o2)n(-c2ccc3c(c2)nc(-c2cc(C(=O)N(C)C)ccc2O)n3Cc2ccc(=O)[nH]c2)n1`: in data set [1], the pEC50 was 7.04. The compound further showed a pIC50 in data set [2] of 7.23.
Take `CCc1cc(-c2ccc(C(F)(F)F)o2)n(-c2ccc3c(c2)nc(-c2cc(C(=O)N4CCCC4)ccc2O)n3Cc2ccc(=O)[nH]c2)n1`: the pEC50 in data set [1] is 7.21. For the same compound, the pIC50 in data set [2] was 7.21. The half-life in data set [3] was determined as 45 min; in data set [4], 30 min. In addition, the Papp in data set [5] is 0.19 ×10⁻⁶ cm/s.
`CCc1cc(-c2ccc(C(F)(F)F)o2)n(-c2ccc3c(c2)nc(-c2cc(C(=O)N4CCCC4)ccc2O)n3Cc2c[nH]c(=O)c(C)c2)n1`: the negative logarithm of the EC50 (pEC50) in data set [1] is 7.55. Further, the pIC50 in data set [2] was 7.42. Further, the half-life in data set [3] is 25 min; in data set [4] it was 11 min. Besides, in data set [5], the Papp worked out at 6.8 ×10⁻⁶ cm/s.
On to `Cc1cc(-c2ccco2)n(-c2ccc3c(c2)nc(COc2ccc(C(=N)N)cc2)n3C)n1`, for which the negative-log EC50 (pEC50) in data set [1] is 4.55. In addition, the pIC50 in data set [6] was 5.22.
For the compound `CCc1cc(-c2ccc(C)o2)n(-c2ccc3c(c2)nc(-c2ccc(C(N)=O)cc2)n3CC2CC2)n1`, in data set [1], the pEC50 is 5.46. The compound further showed a pIC50 in data set [6] of 6.00.
As to `CCc1cc(-c2ccc(C)o2)n(-c2ccc3c(c2)nc(-c2ccc(C(N)=O)cc2)n3Cc2cccnc2)n1`, in data set [1], the pEC50 is 5.59. Moreover, in data set [6], the pIC50 is 6.44.
The compound `CCc1cc(-c2ccc(C)o2)n(-c2ccc3c(c2)nc(-c2ccc(C(N)=O)cc2)n3Cc2ccc(OC)c(O)c2)n1` gave a pEC50 in data set [1] of 6.19. In addition, the pIC50 in data set [6] is 6.10.
Compound `CCc1cc(-c2ccc(C)o2)n(-c2ccc3c(c2)nc(-c2ccc(C(N)=O)cc2)n3Cc2ccc(OC)nc2)n1` showed a pEC50 in data set [1] of 5.46. In addition, the pIC50 in data set [6] was 6.08.
The corresponding values for `CCc1cc(-c2ccc(C)o2)n(-c2ccc3c(c2)nc(-c2ccc(C(N)=O)cc2)n3Cc2ccc(=O)[nH]c2)n1` are 4.89 and 6.77.

Source of the values: ChEMBL document CHEMBL2203110, “Inhibition of HIV-1 capsid assembly: optimization of the antiviral potency by site selective modifications at N1, C2 and C16 of a 5-(5-furan-2-yl-pyrazol-1-yl)-1H-benzimidazole scaffold” (Bioorg Med Chem Lett, 2012).
